Measurements: PubChem BioAssay
The list shows a part of the results. Activity calls are given as the source filed them. No stated cut-off is given here; in the data, active means inhibition above about 40%; inactive means the rest.

Tested on: not listed separately
Assay: NF-kB reporter suppression in CF airway cells – cell-based, GFP fluorescence, single concentration, confirmation (AID 602472);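 further: stimulus PAF is a Pseudomonas aeruginosa filtrate and not platelet activating factor; plate controls were DMSO wells with stimulus for no effect and unstimulated DMSO wells for full effect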
Conditions: KKLEB CF airway cells, PAF-induced NF-kB-GFP fluorescence, overnight; at 5 µM; stronger effect = higher value
Method in brief: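 Test system: KKLEB NFkB-GFP reporter cells | Buffer or medium: Medium with 2% FBS for cells, serum-free medium for stimulus | Probe or stimulus: Pseudomonas aeruginosa filtrate (PAF) as NFkB-activating stimulus | Doses: 5 µM single dose | Incubation: 2 h pretreatment, overnight stimulation | Measured by: GFP fluorescence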

SMILES	inhibition
Cc1nnc(NC(=O)Nc2ccc(Cl)c(Cl)c2)s1	68% (active)
Cc1ccc2occ(/C=N/NC(=O)c3ccccc3C)c(=O)c2c1	94.8% (active)
COc1ccc(-c2cn[nH]c2-c2ccc(OC)cc2)cc1	69.3% (active)
Brc1ccc2ncnc(NCc3cccnc3)c2c1	69.2% (active)

Biological target: PEG-3 (UniProt Q6IN02)
Sequence (Q6IN02 whole entry, looked up): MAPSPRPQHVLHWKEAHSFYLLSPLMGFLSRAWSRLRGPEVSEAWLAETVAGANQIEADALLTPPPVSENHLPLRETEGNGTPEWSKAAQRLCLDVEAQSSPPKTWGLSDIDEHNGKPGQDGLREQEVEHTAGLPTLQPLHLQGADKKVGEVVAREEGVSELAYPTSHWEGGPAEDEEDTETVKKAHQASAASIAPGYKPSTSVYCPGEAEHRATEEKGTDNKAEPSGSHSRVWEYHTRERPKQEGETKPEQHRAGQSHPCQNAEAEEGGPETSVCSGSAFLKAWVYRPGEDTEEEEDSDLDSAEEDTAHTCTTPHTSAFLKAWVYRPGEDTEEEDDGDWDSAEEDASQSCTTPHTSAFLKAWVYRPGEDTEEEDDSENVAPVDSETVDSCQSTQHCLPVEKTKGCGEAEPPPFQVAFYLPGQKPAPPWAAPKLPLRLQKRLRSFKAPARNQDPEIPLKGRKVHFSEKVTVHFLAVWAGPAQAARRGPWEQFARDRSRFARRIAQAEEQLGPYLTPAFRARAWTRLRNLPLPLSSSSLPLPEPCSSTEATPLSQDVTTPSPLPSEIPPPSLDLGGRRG
Assay: inhibition of PEG-3 promoter-driven reporter – cell-based, HeLa, luciferase, CREF/GAPDH counter-screen panel, dose response (AID 624167)
Conditions: CREF/GAPDH counter-screens; HeLa PEG-Prom luciferase reporter, overnight, run 1, dose range 1, at 100 µM (top of the series) unless noted

SMILES	inhibition [%]
O=C(Nc1ccc([N+](=O)[O-])cc1)C(=O)Nc1cccc(C(=O)O)c1	92.5
C=CCn1c(COc2ccccc2)nnc1SC(C)C(=O)N/N=C/c1cc(Cl)ccc1O (stereo not given)	64
CCC(=O)NC(c1ccc(C)cc1)c1ccc2cccnc2c1O (stereo not given)	-12.7
COc1ccc(C(O)(CC(C)C)C(CN2CCOCC2)c2ccccc2)cc1 (stereo not given)	100
C/C(=N\NC(=O)c1c(C)nc2ccccn12)c1ccc(O)cc1O	66.9
COc1cc(/C=C/C(=O)N2CCC=CC2=O)cc(OC)c1OC	99.1
O=C(/C=C/Nc1ccccc1Br)c1ccccn1	96.6
COc1cc(/C=C/c2ccc3cccc(O)c3n2)c(Br)cc1O	99.5
Cc1cc(C=C2C(=O)c3ccccc3C2=O)c(C)n1-c1ccccc1	62.9
CCN(CC)c1ccc2nc3ccc(N)cc3[n+](-c3ccccc3)c2c1	101
CC(C)(c1ccccc1)c1ccc(OCC(O)CNC2CCN(Cc3ccccc3)CC2)cc1 (stereo not given)	102
O=C(N/N=C\c1c(O)ccc2ccccc12)c1cncc(Br)c1	82.3
COc1ccc(C(NC(C)=O)c2ccc3cccnc3c2O)c(OC)c1 (stereo not given)	64.7
O=C(/C=C/c1ccccc1)NC(NC(=S)Nc1cccc(Cl)c1)C(Cl)(Cl)Cl (stereo not given)	98.2
C=C(C)Cn1c(SCC(=O)N/N=C/c2c(O)ccc3ccccc23)nc2ccccc2c1=O	54.6
COc1ccccc1C(=O)Nc1nc2ccccc2s1	101

SMILES	inhibition [%]
Cc1cc(C)c2nc(NNC(=O)c3ccc(S(=O)(=O)N4CC(C)CC(C)C4)cc3)sc2c1 (stereo not given)	99.5
O=C(CCSc1nc2ccccc2s1)N/N=C/c1c(O)ccc2ccccc12	58.9
Cc1cc(C(=O)COC(=O)C2=COCCO2)c(C)n1-c1ccccc1	101
O=C1/C(=C\c2cccc(O)c2O)SC(=S)N1Cc1ccccc1	99.6
Cc1cc(NC(c2ccc(Cl)cc2)c2ccc3cccnc3c2O)no1 (stereo not given)	37.1
COc1ccc(C(=O)O/N=C(\N)c2ccccn2)cc1	99.1
O=C1c2ccccc2S(=O)(=O)N1Cc1nc2ccccc2s1	101
CCN1C(=O)C(=Cc2cccc(OC)c2Oc2ccc([N+](=O)[O-])cc2[N+](=O)[O-])SC1=S	21.1
COc1cccc2sc(N(CCCN(C)C)C(=O)C(c3ccccc3)c3ccccc3)nc12	102
CC(C)c1ccc(-c2nc3ccccc3s2)cc1	99.1
CNC[C@H](CC1CCCCC1)NC[C@H](NCCC1CCCC1)[C@H](C)O	102
CCN1CCN(C(c2ccc(C(F)(F)F)cc2)c2ccc3cccnc3c2O)CC1 (stereo not given)	101
CCCC(=O)NC(c1ccc(N(C)C)cc1)c1ccc2cccnc2c1O (stereo not given)	24.4
O=C(N/N=C\c1c(O)ccc2ccccc12)c1ccc(Cn2cccn2)o1	84.9
Nc1nonc1-n1nnc(C(=O)N/N=C/c2cc(Br)ccc2O)c1CNc1ccccc1	89.3
